Tests used:
[1] = target: T1, Sodium-dependent serotonin transporter (Homo sapiens, UniProt P31645); assay: Displacement of [3H]-citalopram from Serotonin transporter
How it was run: (§1)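 Radioligand binding: inhibitory binding constants measured against a known radiolabelled re-uptake inhibitor. Ligands were [3H]citalopram for SERT, [3H]WIN35,428 for DAT and [3H]nisoxetine for NET. Values are means of three experiments; minimum significant ratio < 3.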

[2] = target: T2, Sodium-dependent dopamine transporter (Homo sapiens, UniProt Q01959); assay: In vitro inhibition of DA re-uptake into synaptosome; assay type: functional, tissue-based, Brain
T2 sequence (Q01959 whole entry): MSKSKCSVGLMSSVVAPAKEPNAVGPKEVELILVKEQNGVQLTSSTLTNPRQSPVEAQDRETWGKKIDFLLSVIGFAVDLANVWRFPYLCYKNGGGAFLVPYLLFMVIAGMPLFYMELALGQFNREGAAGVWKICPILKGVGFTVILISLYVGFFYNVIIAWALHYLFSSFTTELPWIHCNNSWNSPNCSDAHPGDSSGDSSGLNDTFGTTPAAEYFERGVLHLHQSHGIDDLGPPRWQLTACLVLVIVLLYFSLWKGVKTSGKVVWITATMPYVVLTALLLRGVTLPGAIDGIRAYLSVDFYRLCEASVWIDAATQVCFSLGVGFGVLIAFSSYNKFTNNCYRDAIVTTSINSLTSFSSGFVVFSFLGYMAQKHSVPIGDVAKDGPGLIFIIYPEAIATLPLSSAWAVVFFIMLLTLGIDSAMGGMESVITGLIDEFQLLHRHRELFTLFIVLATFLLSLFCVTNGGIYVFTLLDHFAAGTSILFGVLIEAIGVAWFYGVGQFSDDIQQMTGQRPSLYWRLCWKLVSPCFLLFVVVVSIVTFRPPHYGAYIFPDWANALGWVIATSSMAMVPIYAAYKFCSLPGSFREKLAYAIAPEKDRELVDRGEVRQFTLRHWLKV

[3] = target: T2, Sodium-dependent dopamine transporter; assay: Displacement of [3H]WIN-35428 from Dopamine transporter; how it was run: as §1
[4] = target: T1, Sodium-dependent serotonin transporter; assay: In vitro ability of compound to inhibit 5-HT re-uptake of radiolabeled [3H]-tritium transmitter into synaptosome; assay type: tissue-based, Brain
[5] = target: T3, Sodium-dependent noradrenaline transporter (Homo sapiens, UniProt P23975); assay: In vitro inhibition of [3H]NE re-uptake into synaptosome; assay type: functional, tissue-based, Brain
T3 sequence (P23975 whole entry): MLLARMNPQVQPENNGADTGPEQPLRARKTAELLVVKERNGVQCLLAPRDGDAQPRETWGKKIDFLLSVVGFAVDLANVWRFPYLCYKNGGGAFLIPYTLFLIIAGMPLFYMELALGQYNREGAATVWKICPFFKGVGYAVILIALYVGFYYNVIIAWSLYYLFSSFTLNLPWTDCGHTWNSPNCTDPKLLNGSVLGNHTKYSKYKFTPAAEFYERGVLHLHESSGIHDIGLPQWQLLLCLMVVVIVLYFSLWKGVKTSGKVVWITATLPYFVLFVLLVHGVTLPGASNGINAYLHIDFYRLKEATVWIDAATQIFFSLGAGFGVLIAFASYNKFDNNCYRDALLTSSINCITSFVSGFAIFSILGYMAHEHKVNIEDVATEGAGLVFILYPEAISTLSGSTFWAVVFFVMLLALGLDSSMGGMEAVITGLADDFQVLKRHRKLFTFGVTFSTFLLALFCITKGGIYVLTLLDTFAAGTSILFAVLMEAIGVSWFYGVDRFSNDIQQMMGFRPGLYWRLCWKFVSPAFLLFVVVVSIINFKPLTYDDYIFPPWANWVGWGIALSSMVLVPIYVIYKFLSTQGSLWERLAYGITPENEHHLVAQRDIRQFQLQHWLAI

[6] = target: T3, Sodium-dependent noradrenaline transporter; assay: Compound was tested for its ability to displace […] from norepinephrine transporter
[7] = target: T3, Sodium-dependent noradrenaline transporter; assay: Displacement of [3H]-Nisoxetine from norepinephrine transporter
[8] = target: Sodium-dependent serotonin transporter (Mus musculus) (UniProt Q60857); assay: In vivo potentiation of compound towards Serotonin transporter after po administration; assay type: functional, organism-based
Sodium-dependent serotonin transporter (Mus musculus), sequence (Q60857 whole entry): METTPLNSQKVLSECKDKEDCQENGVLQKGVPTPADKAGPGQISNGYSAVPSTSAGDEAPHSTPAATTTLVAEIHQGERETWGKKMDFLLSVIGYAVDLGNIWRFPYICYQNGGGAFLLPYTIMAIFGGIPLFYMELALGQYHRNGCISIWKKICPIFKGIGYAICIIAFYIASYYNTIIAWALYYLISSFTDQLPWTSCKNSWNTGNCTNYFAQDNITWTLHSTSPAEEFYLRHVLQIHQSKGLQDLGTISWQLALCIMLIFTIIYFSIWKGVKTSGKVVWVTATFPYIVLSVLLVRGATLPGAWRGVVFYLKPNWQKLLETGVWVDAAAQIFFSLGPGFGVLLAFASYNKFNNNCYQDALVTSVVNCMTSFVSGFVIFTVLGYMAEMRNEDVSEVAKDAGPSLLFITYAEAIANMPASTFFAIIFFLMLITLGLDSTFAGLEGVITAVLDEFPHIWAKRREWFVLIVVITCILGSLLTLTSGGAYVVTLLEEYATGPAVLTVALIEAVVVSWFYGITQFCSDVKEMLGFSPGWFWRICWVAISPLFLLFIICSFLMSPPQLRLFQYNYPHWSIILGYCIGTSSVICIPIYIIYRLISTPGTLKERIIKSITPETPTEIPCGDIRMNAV
How it was run: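 Oral dosing, read-out from the 5-HTP test. The value is the minimum effective dose (EDmin) in mg/kg po.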

[9] = target: Sodium-dependent dopamine transporter (Mus musculus) (UniProt Q61327); assay: In vivo potentiation of compound towards Dopamine transporter after po administration was determined in mouse using mouse locomotor activity […]; assay type: functional, organism-based
Sodium-dependent dopamine transporter (Mus musculus), sequence (Q61327 whole entry): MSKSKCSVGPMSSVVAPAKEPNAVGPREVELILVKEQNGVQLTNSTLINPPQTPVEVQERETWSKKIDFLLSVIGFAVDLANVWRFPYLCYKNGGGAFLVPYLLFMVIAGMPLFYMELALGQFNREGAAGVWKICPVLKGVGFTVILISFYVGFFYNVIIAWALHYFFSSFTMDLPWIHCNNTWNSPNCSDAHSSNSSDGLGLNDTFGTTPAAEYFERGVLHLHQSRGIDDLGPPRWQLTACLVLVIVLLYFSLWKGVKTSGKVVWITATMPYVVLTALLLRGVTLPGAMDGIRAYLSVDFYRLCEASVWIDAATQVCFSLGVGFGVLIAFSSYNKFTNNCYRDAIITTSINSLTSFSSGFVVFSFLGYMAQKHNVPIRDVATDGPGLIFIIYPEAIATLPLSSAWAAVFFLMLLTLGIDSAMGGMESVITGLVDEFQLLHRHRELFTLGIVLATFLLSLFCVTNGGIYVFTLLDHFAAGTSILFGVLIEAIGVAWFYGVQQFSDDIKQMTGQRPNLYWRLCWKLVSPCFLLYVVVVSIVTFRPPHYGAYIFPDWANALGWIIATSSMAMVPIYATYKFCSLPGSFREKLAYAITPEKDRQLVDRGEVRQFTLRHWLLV
How it was run: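 Given by mouth and assessed in the MLA (locomotor activity) test. Reported as the minimum effective dose (EDmin), mg/kg po.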

[10] = target: Sodium-dependent noradrenaline transporter (Mus musculus) (UniProt O55192); assay: In vivo potentiation of compound towards norepinephrine transporter after po administration was determined in mouse using mouse apomorphine hypothermia; assay type: functional, organism-based
Sodium-dependent noradrenaline transporter (Mus musculus), sequence (O55192 whole entry): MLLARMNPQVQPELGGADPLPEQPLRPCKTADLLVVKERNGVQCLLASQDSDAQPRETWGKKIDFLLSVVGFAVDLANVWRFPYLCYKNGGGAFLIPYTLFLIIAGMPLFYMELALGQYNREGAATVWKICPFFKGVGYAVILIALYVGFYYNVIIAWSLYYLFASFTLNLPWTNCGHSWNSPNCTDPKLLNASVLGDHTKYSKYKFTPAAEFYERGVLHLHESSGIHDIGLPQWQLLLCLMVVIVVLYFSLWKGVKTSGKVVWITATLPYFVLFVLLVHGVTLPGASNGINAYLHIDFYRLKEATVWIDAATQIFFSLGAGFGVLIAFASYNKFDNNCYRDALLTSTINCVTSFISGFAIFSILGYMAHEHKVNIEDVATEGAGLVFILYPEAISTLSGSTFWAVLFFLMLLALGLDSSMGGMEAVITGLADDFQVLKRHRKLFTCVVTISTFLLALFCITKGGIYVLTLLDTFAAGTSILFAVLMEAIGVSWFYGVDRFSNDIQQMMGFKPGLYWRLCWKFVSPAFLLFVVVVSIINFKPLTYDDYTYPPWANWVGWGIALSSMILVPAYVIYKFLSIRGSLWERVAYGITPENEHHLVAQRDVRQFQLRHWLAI
How it was run: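 Apomorphine (APO) test after oral administration. The result is expressed as the minimum effective dose (EDmin), mg/kg po.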

T1 sequence (P31645 whole entry): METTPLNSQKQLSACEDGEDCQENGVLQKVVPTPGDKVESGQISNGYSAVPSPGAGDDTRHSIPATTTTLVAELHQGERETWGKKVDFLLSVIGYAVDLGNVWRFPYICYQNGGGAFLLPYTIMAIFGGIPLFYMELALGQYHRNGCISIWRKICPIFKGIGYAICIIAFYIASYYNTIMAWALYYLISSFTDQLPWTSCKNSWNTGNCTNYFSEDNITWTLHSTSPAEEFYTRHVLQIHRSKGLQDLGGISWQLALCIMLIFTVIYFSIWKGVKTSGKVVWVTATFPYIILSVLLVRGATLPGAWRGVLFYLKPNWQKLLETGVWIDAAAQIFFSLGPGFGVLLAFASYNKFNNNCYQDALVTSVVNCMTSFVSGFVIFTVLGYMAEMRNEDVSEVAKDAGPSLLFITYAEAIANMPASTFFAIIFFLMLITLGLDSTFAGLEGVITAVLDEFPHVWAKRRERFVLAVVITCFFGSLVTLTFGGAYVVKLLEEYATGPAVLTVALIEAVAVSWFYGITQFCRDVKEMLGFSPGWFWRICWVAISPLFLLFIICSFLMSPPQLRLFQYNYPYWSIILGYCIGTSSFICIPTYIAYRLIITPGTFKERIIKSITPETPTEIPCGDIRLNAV

SMILES | Ki [1] [nM] | IC50 [2] [nM] | Ki [3] [nM] | IC50 [4] [nM] | IC50 [5] [nM] | Ki [6] [nM] | Ki [7] [nM] | EDmin [8] [mg/kg] | EDmin [9] [mg/kg] | EDmin [10] [mg/kg]
CN(C)CC1C2CCC(C2)C1c1ccc2ccccc2c1 (stereo unspecified) | 2.8 | 95 | 18 | 10 |  |  |  |  |  | 
CN(C)CC1C2CCC(C2)C1c1cccc2ccccc12 (stereo unspecified) | 52 | 1510 | 430 | 93 |  |  |  |  |  | 
CN(C)C[C@@H]1C2CCC(CC2)[C@@H]1c1ccc(Cl)c(Cl)c1 | 57 | 28 | 7.2 | 270 | 22 | 44 |  |  |  | 
CNC[C@H]1C2CCC(C2)[C@@H]1c1ccc2ccccc2c1 (stereo partly specified) | 3.6 | 86 | 41 | 9 |  |  |  |  |  | 
CN(C)C[C@H]1C2CCC(C2)[C@@H]1c1ccc2cc(O)ccc2c1 (stereo partly specified) | 47 |  | 6 |  |  |  | 50 |  |  | 
CN(C)C[C@@H]1C2CCC(C2)[C@H]1c1ccc2ccccc2c1 (stereo partly specified) | 5.8 | 93 | 38 | 20 |  |  |  | > 20 |  | 
CNC[C@H]1C2CCC(C2)[C@@H]1c1ccc2cc(OC)ccc2c1 (stereo partly specified) | 12 |  | 60 |  |  |  | 120 |  |  | 
COc1ccc2cc([C@H]3C4CCC(C4)[C@@H]3CN(C)C)ccc2c1 (stereo partly specified) | 25 |  | 64 |  |  |  | 68 |  |  | 
CNC[C@H]1C2CCC(C2)[C@@H]1c1ccc2cc(F)ccc2c1 (stereo partly specified) | 4.4 |  | 72 |  |  |  | 316 |  |  | 
CN(C)C[C@H]1C2CCC(C2)[C@@H]1c1ccc2ccccc2c1 (stereo partly specified) | 2.3 | 76 | 25 | 9 |  |  |  | 5 | 40 | 25
CN(C)C[C@H]1C2CCC(CC2)[C@@H]1c1cccc(Cl)c1 | 25 | 165 | 64 | 303 |  |  |  |  |  | 
CN(C)C[C@H]1C2CCC(C2)[C@@H]1c1ccc2cc(F)ccc2c1 (stereo partly specified) | 2.6 |  | 50 |  |  |  | 385 |  |  | 
CNCC1C2CCC(C2)C1c1ccc2ccccc2c1 (stereo unspecified) | 4.9 | 87 | 25 | 50 |  |  |  | 20 | 25 | 20

Source: ChEMBL document CHEMBL1136239, “Bicyclo[2.2.1]heptanes as novel triple re-uptake inhibitors for the treatment of depression” (Bioorg Med Chem Lett, 2003)
